Experimental data as given in ChEMBL document CHEMBL1914440, “Discovery of potent, selective, and orally bioavailable alkynylphenoxyacetic acid CRTH2 (DP2) receptor antagonists for the treatment of allergic inflammatory diseases” (J Med Chem, 2011).

Experiments:
[1] = molecular target: T1, Prostaglandin D2 receptor 2 (Homo sapiens, UniProt Q9Y5Y4); assay: Displacement of [3H]PGD2 from human CRTH2 expressed in chinese hamster CHO cells by liquid scintillation counting; assay type: cell-based
T1 sequence (Q9Y5Y4 whole entry): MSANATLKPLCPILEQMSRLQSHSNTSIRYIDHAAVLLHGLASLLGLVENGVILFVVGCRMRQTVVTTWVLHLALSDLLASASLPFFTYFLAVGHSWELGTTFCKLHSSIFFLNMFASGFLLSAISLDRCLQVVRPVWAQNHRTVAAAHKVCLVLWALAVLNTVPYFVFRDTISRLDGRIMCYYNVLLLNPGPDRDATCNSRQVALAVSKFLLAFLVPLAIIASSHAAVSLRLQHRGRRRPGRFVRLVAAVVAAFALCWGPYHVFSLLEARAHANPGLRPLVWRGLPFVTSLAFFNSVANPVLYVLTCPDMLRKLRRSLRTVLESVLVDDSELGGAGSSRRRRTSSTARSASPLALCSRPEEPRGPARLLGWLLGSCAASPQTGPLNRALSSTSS
Outline: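 Scintillation proximity competition assay: 2–5 μg human CRTH2 cell membranes, 1.5 nM [3H]PGD2, WGA-SPA beads, 10 mM HEPES/KOH pH 7.4, 10 mM MnCl2, protease inhibitors, 1% DMSO; 90 min, room temperature, shaking. Nonspecific binding defined with 1 μM PGD2. Ki by Cheng–Prusoff, mean of ≥3 independent dose–response experiments.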

[2] = Percentage unbound in human plasma; assay type: ADME, cell-free
[3] = Intrinsic clearance in human liver microsomes assessed per mg of protein at 1 uM by LC/MS/MS analysis; assay type: ADME, Microsome
[4] = Clearance in BALB/c mouse at 5 mg/kg, po by LC/MS/MS analysis; assay type: ADME, organism-based; design: dose 5 mg/kg, route oral; details: in vivo
[5] = Intrinsic clearance in rat liver microsomes assessed per mg of protein at 1 uM by LC/MS/MS analysis; assay type: ADME, Microsome
[6] = Percentage unbound in rat plasma; assay type: ADME, cell-free
[7] = Percentage unbound in mouse plasma; assay type: ADME, cell-free
[8] = AUC in BALB/c mouse at 5 mg/kg, po; assay type: ADME, organism-based; design: dose 5 mg/kg, route oral; details: plasma
Outline: (§1)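 Mouse PK after a 5 mg/kg oral dose.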

[9] = Oral bioavailability in BALB/c mouse at 5 mg/kg by LC/MS/MS analysis; assay type: ADME, organism-based; details: in vivo; outline: as §1
[10] = molecular target: T2, Prostaglandin D2 receptor 2 (Homo sapiens) (UniProt Q9Y5Y4); assay: Partial agonist activity at human CRTH2 expressed in chinese hamster CHO cells by cellular dielectric spectroscopy relative to PGD2; assay type: functional, cell-based
T2 sequence (whole entry): T1 sequence (Q9Y5Y4 whole entry)
Outline: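 CHO-CRTH2 cells seeded at 100000/well, grown 24 h at 37 °C, washed into HBSS/10 mM HEPES pH 7.4 with 1% DMSO; impedance recorded. Agonism: compound alone, 25 min read. Antagonism: PGD2 at EC80 added to cell–compound mixture, 25 min read. Run with 0.1% BSA.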

SMILES	Ki [1]	fraction unbound [2]	microsomal CLint at 1 µM [3]	CL/F [4]	microsomal CLint at 1 µM [5]	fraction unbound [6]	fraction unbound [7]	AUC [8]	bioavailability [9]	Emax [10]
CN(C)S(=O)(=O)c1ccc(F)c(C#Cc2cc(Cl)ccc2OCC(=O)O)c1	3.1 nM	0.009	< 10 µL/min/mg	10 mL/min/kg	< 10 µL/min/mg	0.007	0.029			
CS(=O)(=O)c1ccc(F)c(C#Cc2cc(Cl)ccc2OCC(=O)O)c1	3.3 nM	0.013		6.67 mL/min/kg		0.011	0.054	3240 ng·h/mL	24%	10%
O=C(O)COc1ccc(Cl)cc1C#Cc1ccc(CO)cc1F	28 nM		< 10 µL/min/mg	35 mL/min/kg	< 10 µL/min/mg				3%	
O=C(O)COc1ccc(C(F)(F)F)cc1C#Cc1ccccc1Cl	12 nM									60%
Cc1ccc(S(C)(=O)=O)cc1C#Cc1cc(Cl)ccc1OCC(=O)O	5 nM	0.017	14 µL/min/mg	23.3 mL/min/kg	18 µL/min/mg	0.014	0.027	1800 ng·h/mL	49%	10%
Cc1ccc(S(=O)(=O)N2CCOCC2)cc1C#Cc1cc(Cl)ccc1OCC(=O)O	3.6 nM		< 10 µL/min/mg	31.7 mL/min/kg	10 µL/min/mg			1220 ng·h/mL	48%	
COCCNS(=O)(=O)c1ccc(C)c(C#Cc2cc(Cl)ccc2OCC(=O)O)c1	3.6 nM		< 10 µL/min/mg	33.3 mL/min/kg	< 10 µL/min/mg			831 ng·h/mL	33%	
COCCN(C)S(=O)(=O)c1ccc(C)c(C#Cc2cc(Cl)ccc2OCC(=O)O)c1	4.1 nM	0.006	32 µL/min/mg		49 µL/min/mg	0.007	0.007			
CCCS(=O)(=O)c1cccc(C#Cc2cc(-c3ccccc3)ccc2OCC(=O)O)c1	19 nM									68%
CCCS(=O)(=O)c1ccc(Cl)c(C#Cc2cc(Cl)ccc2OCC(=O)O)c1	2.1 nM	0.003	< 10 µL/min/mg	16.7 mL/min/kg	< 10 µL/min/mg	0.002	0.006		112%	
CS(=O)(=O)c1cccc(C#Cc2cc(Cl)ccc2OCC(=O)O)c1	15 nM									10%
CC(C)S(=O)(=O)c1ccc(F)c(C#Cc2cc(Cl)ccc2OCC(=O)O)c1	4 nM			5.83 mL/min/kg					130%	
